Screening data (PubChem)
EBV gp42 inh: EBV gp42 inhibition. Q1HVG2. Fluorescence polarization binding assay, mP read-out. inhibition, % (tested at 21.74 µM). hit rate 0.42% among 220,000. AID 1085; in the data active = inhibition above about 50%
EBNA-1 inhibitor: blocks EBNA-1 binding to DNA; EBNA-1 DNA binding, fluorescence polarization; inhibition, % at 14.8 µM; AID 1950; hit rate 0.34% among 300,000; in the data active = inhibition above about 28%
MEX-5 binding: C. elegans MEX-5 TCR-2 RNA binding activity | Q9XUB2 | MEX-5/FITC-TCR2 RNA binding, fluorescence polarization; stronger effect = lower value | hit rate 0.38% among 300,000 | AID 1832 | activity score (negative = inhibition of binding), % at 10 µM;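 active = inhibition past about -25% in most replicates, and total fluorescence under double the plate's negative control median, limit read from the data; inconclusive = replicates evenly split on the limit, or fluorescence at least double controls; inactive = too little inhibition in most replicates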;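 also: 0% = DMSO and -100% = 5 µM competing unlabeled TCR2 RNA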
Target sequence (Q9XUB2 whole entry, looked up): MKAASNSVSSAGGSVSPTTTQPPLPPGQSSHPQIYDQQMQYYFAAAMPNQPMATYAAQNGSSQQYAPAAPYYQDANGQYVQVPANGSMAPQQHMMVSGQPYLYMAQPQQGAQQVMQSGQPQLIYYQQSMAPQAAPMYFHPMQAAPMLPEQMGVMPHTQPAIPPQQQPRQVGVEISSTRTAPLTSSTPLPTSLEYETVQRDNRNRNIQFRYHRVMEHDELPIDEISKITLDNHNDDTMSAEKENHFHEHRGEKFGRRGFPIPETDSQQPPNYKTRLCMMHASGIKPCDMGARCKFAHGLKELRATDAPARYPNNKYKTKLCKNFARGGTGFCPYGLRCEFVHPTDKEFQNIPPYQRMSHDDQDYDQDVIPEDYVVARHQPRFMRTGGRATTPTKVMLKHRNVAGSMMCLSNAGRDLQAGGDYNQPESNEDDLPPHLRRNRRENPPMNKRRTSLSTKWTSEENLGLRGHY
ZTA DNA inh: ZTA (EBV) inhibition in EBNA-1 counter-screen; hit rate 0.15% among 320,000; inhibition, % at 11 µM; ZTA-DNA binding, fluorescence polarization; P03206; in the data active = inhibition above about 33%
Target sequence (P03206 whole entry, looked up): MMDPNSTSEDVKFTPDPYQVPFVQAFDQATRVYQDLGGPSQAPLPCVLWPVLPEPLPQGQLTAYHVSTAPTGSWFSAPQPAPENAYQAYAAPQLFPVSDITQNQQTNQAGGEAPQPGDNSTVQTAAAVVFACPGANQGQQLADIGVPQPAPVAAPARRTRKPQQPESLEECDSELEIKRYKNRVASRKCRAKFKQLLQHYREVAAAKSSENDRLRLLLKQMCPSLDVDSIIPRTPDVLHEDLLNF
HCV NS3 hel inh: inhibitors of Hepatitis C virus NS3 helicase. NS3 helicase DNA unwinding, Cy5 molecular beacon fluorescence. inhibition, % at 10.9 µM. hit rate 0.56% among 290,000. AID 1800;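 active = inhibition above the mean of all tested compounds plus 3 SD, set per campaign, cut at about 35% in these data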;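 also: 0% = DMSO wells and 100% = thioflavine S control wells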
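test system = hepatitis C virus NS3 helicase domain fragment enzyme | reagent = annealed dual-labelled DNA beacon duplex, ATP-started | times = 1 h at 25 °C | detection = Cy5 fluorescence, 0 and 60 min reads | read-out basis = percent inhibition from t60/t0 fluorescence ratio | control set = DMSO and thioflavine S | replication = one well per compound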
core dimer inh: blocks dimerization of HCV core protein; TR-FRET GST/Flag-core106 dimerization, 1536-well; inhibition, % at 5 µM; hit rate 0.33% among 300,000;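 active = inhibition above the mean of all tested compounds plus 3 SD, set per screening campaign, cut at about 45% in these data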
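Material: GST/Flag-tagged HCV core106 proteins. Incubation: 4 h, 22.5 °C incubation. Read-out basis: inhibition (%) from 671 over 617 nm ratio. Measured by: TR-FRET, excitation 340 nm, emission 617 and 671 nm.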
EBNA-1 inh conf: EBNA-1 (EBV) inhibition, confirmation; shares compounds with EBNA-1 inhibitor; Recombinant EBNA-1 DBD, Cy5-DNA fluorescence polarization; inhibition, % at 14.8 µM; hit rate 35% among 830;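 active = mean inhibition across replicates above a set limit taken from the earlier primary screen, cut at about 28% in these data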;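 also: plate controls were EBNA-1 protein with DMSO for no effect and wells lacking EBNA-1 for full effect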
ZTA DNA inh trip: counter-screen for EBNA-1 inhibitors: Epstein-Barr virus ZTA inhibitors, triplicate; shares compounds with EBNA-1 inhibitor; Zta-ZRE DNA binding, Cy5 fluorescence polarization; inhibition, % at 11.1 µM; 830 tested, under 10 active;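 active = mean inhibition over triplicates above a set limit taken from the primary EBNA-1 screen, cut at about 37% in these data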;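 also: purified full length Zta protein with Cy5 labeled ZRE DNA probe; 0% = Zta with DMSO and 100% = wells lacking Zta protein; inhibitors lower polarization by freeing the labeled DNA probe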
* marks the source's active call; other numbers are inactive results; u = inconclusive; x = not tested or not shown; + = active, no number; ! = not confirmed by another sample. Only some compounds are listed: those with a hit (about 1.7% of all), similar ones and a draw of the others.

SMILES | EBV gp42 inh | EBNA-1 inhibitor | MEX-5 binding | ZTA DNA inh | HCV NS3 hel inh | core dimer inh | EBNA-1 inh conf | ZTA DNA inh trip
O=c1/c(=C\c2cccnc2)sc2nc3ccccc3n12 | -36 | x | -2 | x | 1 | x | x | x
CN=c1scc(-c2ccc([N+](=O)[O-])cc2)n1/N=C/c1ccco1 | -21 | 0 | 2 | 4 | 11 | 22 | x | x
Cc1onc(-c2ccccc2)c1-c1nnc(CN2CCN(S(=O)(=O)c3ccccc3)CC2)o1 | x | x | x | -7 | x | x | x | x
COCCn1c(SCC(=O)Nc2ccccc2OC)nc2c([nH]c3ccccc32)c1=O | x | 30* | -3 | 13 | -9 | 4 | -3 | 17
CCOc1ccc(-n2nnc3c(=O)n(CC(=O)c4ccccc4)cnc32)cc1 | x | 30* | -4 | 14 | -1 | 12 | 13 | 12
O=C(NC1CC1)c1cc2cc3ccccc3nc2s1 | x | 4 | 0 | 4 | 1 | -10 | x | x
O=C(CSc1nnc(-c2ccco2)o1)c1ccccc1 | -1 | 4 | -1 | -2 | 6 | 23 | x | x
O=C(Nc1ccc(NC(=O)c2cccs2)c(Cl)c1)c1cccs1 | x | 13 | 1 | -4 | -15 | 3 | x | x
CC(/C=C1\SC(=S)N(CCC(=O)Nc2ccc(O)cc2)C1=O)=C\c1ccccc1 | x | 34* | 3 | -5 | 2 | 24 | 10 | -6
COC(=O)C1CSC(C(=O)OC)N1C(=O)Nc1ccccc1 (stereo unspecified) | 4 | 55* | 1 | 8 | -11 | -4 | -10 | -3
Cc1ccc(/C(N)=N/OC(=O)c2ccc3ccccc3c2)cc1 | x | 31* | -1 | 9 | -2 | 16 | 42* | 11
CCC1(CC)N=C(c2ccccc2)C(=S)N1 | -17 | -4 | 3 | -18 | -20 | 2 | x | x
COc1ccc(CC(=O)Nc2ccc(S(=O)(=O)N3CCN(C)CC3)cc2)cc1 | x | x | x | 2 | x | x | x | x
COc1ccc(C(=O)C2CCN(C(=O)c3ccc(C)cc3)CC2)cc1 | -1 | -16 | 1 | 1 | 6 | 5 | x | x
CN(C(=O)COC(=O)c1ccccc1SCC(=O)N1CCCC1)C1CCS(=O)(=O)C1 (stereo unspecified) | x | 0 | -1 | -7 | 2 | -1 | x | x
O=C(NCc1ccc2c(c1)OCO2)C1CCC(CNS(=O)(=O)c2ccc(Cl)cc2)CC1 (stereo unspecified) | -25 | 30* | -1 | -2 | -6 | 6 | 63* | 8
O=C1N/C(=C\c2ccccc2)C(O)=C1C=NCc1ccccc1 | 9 | 33* | 1 | -6 | 9 | -6 | 10 | 9
CN1C(=O)CC(C(=O)Nc2ccccc2F)SC1=Nc1ccc2c(c1)OCO2 (stereo unspecified) | -12 | 28* | 3 | -2 | -4 | -5 | 50* | 4
O=C(NCCCO)c1ccc2nc(-c3ccco3)c(-c3ccco3)nc2c1 | -6 | x | x | x | 0 | x | x | x
COc1cccc(-c2nc(CS(=O)(=O)CC(=O)Nc3c(C)cccc3C)c(C)o2)c1 | -18 | 2 | -2 | 1 | -1 | 1 | x | x
CCc1ccccc1NC(=O)CN1CCN(C(=O)CNC(=O)c2ccc(N3CCCC3=O)cc2)CC1 | x | x | x | -1 | x | x | x | x
CC1=Nc2ccc(C)cc2/C1=C/c1c(N)n2oc(C)cc2nc1=O | -27 | 28*! | -12 | 19 | -4 | 0 | 33* | 1
CC(=O)c1ccc(N(C(=O)CNC(=O)c2ccco2)C(C(=O)NC2CCCC2)c2ccncc2)cc1 (stereo unspecified) | x | -2 | 4 | 0 | 2 | -3 | x | x
Cc1nn(C)c(C(=O)N/N=C/c2ccc(-c3ccccc3)cc2)c1Cl | x | 37* | 0 | 6 | -3 | 12 | 28* | 25
NS(=O)(=O)c1ccc(NC(=O)/C=C/c2cccs2)cc1 | -11 | 55* | 0 | 0 | 2 | -4 | 1 | 0
SMILES | EBV gp42 inh | EBNA-1 inhibitor | MEX-5 binding | ZTA DNA inh | HCV NS3 hel inh | core dimer inh | EBNA-1 inh conf | ZTA DNA inh trip
COC(=O)C(C(=O)OC)c1ccc(NC(=O)c2cccc(Cl)c2)cc1 | -1 | 60* | -2 | -3 | 9 | 2 | 49* | 0
COc1ccc(-c2cc(CCCC(=O)NCCc3ccc(OC)cc3OC)no2)cc1 | -14 | 36* | 1 | 1 | -5 | 0 | 46* | 13
COC(=O)c1ccc(-c2ncc[nH]2)cc1 | -2 | -13 | 1 | -9 | 0 | -1 | x | x
O/N=C/c1ccc2cccc(OCc3ccccc3)c2n1 | x | -5 | 1 | 3 | 0 | -8 | x | x
N#C/C(=N\Nc1cccc(C(F)(F)F)c1)C(=O)c1csc(-c2cccnc2)n1 | 0 | 50* | 0 | -5 | -33 | 3 | 0 | 4
CC(=O)Nc1ccc(S(=O)(=O)NCCC(=O)NNC(=O)c2ccccc2O)cc1 | x | x | x | -1 | x | x | x | x
CCc1ccccc1NC(=O)CN1C(=O)C2CCCN2c2ncc(Cl)cc21 (stereo unspecified) | -11 | -4 | -9 | -8 | -1 | 24 | x | x
Cc1ccc(/C=C2\SC(=S)N(CCC(=O)NNC(=O)c3ccc(O)cc3)C2=O)cc1 | x | 29* | -8 | -5 | -2 | 15 | 57* | 10
CC(C)CCNC(=O)c1cc2c(=O)n3ccccc3nc2s1 | x | -15 | 2 | 1 | 1 | 2 | x | x
Cc1nn(CSc2c(F)c(F)c(F)c(F)c2F)c(C)c1[N+](=O)[O-] | x | x | x | 4 | x | x | x | x
CCc1cccc(C)c1NC(=O)CCCN1C(=O)CN(C)C1=O | x | x | x | 17 | x | x | x | x
CCOc1ccc(NC(=O)CC(=O)Nc2ccc(OCC)cc2)cc1 | x | 42* | 1 | 0 | -14 | 2 | 4 | -4
COC(=O)C1=C(C)NC2=C(C(=O)c3ccccc32)C1c1cccc(OC)c1 (stereo unspecified) | -9 | 28* | -7 | -5 | -2 | -20 | 38* | 4
O=C(Nc1cc(-c2nc3ncccc3o2)ccc1Cl)c1ccc([N+](=O)[O-])o1 | x | 8 | 1 | 0 | -6 | 11 | x | x
CC(OCc1ccccc1)C(NC(=O)OC(C)(C)C)C(=O)NCC1CCCO1 (stereo unspecified) | -24 | 46* | 1 | -12 | -4 | -1 | -8 | -4
CCC(=O)Nc1ccc(Cl)c(NC(=S)NC(=O)COc2ccc(Cl)cc2)c1 | -15 | 58* | 0 | 1 | 0 | 1 | 8 | 17
COc1ccc(-c2cn3c(C)c(C(=O)NCc4ccc5c(c4)OCO5)sc3n2)cc1 | x | 80* | 2 | -13 | 3 | 8 | 126* | 13
Nc1nc2c(Cl)ccc(Cl)c2s1 | -4 | 2 | 1 | -8 | -4 | 5 | x | x
